Assay results taken from ChEMBL document CHEMBL1133557, “Synthesis, SARs, and pharmacological characterization of 2-amino-3 or 6-fluorobicyclo[3.1.0]hexane-2,6-dicarboxylic acid derivatives as potent, selective, and orally active group II metabotropic glutamate receptor agonists” (J Med Chem, 2000).
pEC50, pIC50, pKi: −log10 of the molar value.

Experiments:
[1] = target: T1, Metabotropic glutamate receptor 2 (Rattus norvegicus, UniProt P31421); experiment: Agonist activity against Metabotropic glutamate receptor 2 expressed in CHO cells was evaluated by measuring forskolin-induced cyclic AMP formation; format: functional, cell-based
[2] = target: T2, Metabotropic glutamate receptor 3 (Rattus norvegicus, UniProt P31422); experiment: Tested for binding affinity against Metabotropic glutamate receptor 3 in CHO cells using [3H]-7 as radioligand; format: cell-based
[3] = target: T2, Metabotropic glutamate receptor 3; experiment: Antagonist activity against Metabotropic glutamate receptor 3 expressed in CHO cells was evaluated in presence of 30 uM glutamic acid; format: functional, cell-based
Summary of the method: (§1)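 mGluR2- or mGluR3-expressing CHO cells grown 2 days, then held 4-5 h in medium without glutamine. Cells were preincubated 20 min at 37 °C in PBS with 1 mM IBMX, then exposed for 15 min at 37 °C to 10 µM forskolin plus test agent with 30 µM glutamic acid present. Reaction stopped with ice-cold ethanol; cAMP measured by enzyme immunoassay.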

[4] = target: T1, Metabotropic glutamate receptor 2; experiment: Tested for binding affinity against Metabotropic glutamate receptor 2 in CHO cells using [3H]-7 as radioligand; format: cell-based
[5] = target: T1, Metabotropic glutamate receptor 2; experiment: Antagonist activity against Metabotropic glutamate receptor 2 expressed in CHO cells was evaluated in presence of 30 uM glutamic acid; format: functional, cell-based; conditions: read-out: EC50 (the source's name)
[6] = target: T2, Metabotropic glutamate receptor 3; experiment: Agonist potency against cloned Metabotropic glutamate receptor 3; format: functional
Rattus norvegicus [7] = experiment: Tested for % inhibition of PCP induced hyperactivity in rats at 100 mg/kg
Rattus norvegicus [8] = experiment: (§2) Tested for mGluR agonist activity by measuring the PCP induced hyperactivity in rats at 10 mg/kg; format: functional
Rattus norvegicus [9] = experiment: Tested for mGluR agonist activity by measuring the PCP induced hyperactivity in rats at 100 mg/kg; format: functional
Rattus norvegicus [10] = experiment: Tested for mGluR agonist activity by measuring the PCP induced hyperactivity in rats at […]; format: functional
Rattus norvegicus [11] = experiment: Tested for % inhibition of PCP induced head-weavings in rats at 10000 ug/kg
Rattus norvegicus [12] = experiment: (§3) Tested for % inhibition of PCP induced hyperactivity in rats at 10 mg/kg; format: functional
Rattus norvegicus [13] = experiment: (§4) Tested for mGluR agonist activity by measuring the PCP induced hyperactivity in rats at 30 mg/kg; format: functional
Rattus norvegicus [14] = experiment: Tested for mGluR agonist activity by measuring the head-weaving behavior in rats at 1000 ug/kg
Rattus norvegicus [15] = experiment: (§5) Tested for % inhibition of PCP induced hyperactivity in rats at 30 mg/kg; format: functional
Rattus norvegicus [16] = experiment: Effective dose to evaluate PCP induced head-weaving behavior in rats after oral administration; format: functional
Rattus norvegicus [17] = experiment: (§6) Effective dose to evaluate PCP induced hyper activity in rats after oral administration; format: functional
Rattus norvegicus [18] = experiment: Tested for mGluR agonist activity by measuring the PCP induced hyperactivity in rats at 0.1 mg/kg; format: functional
Summary of the method: (§7)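 Rats housed singly and acclimatized 60 min in activity-monitoring apparatus inside a sound-proof box. Oral dosing 180 min before PCP 5 mg/kg i.p.; locomotor counts recorded every 10 min for 120 min, n=6 per group. Total counts expressed as percent inhibition relative to vehicle (100%); ED50 derived; ANOVA plus Dunnett's test.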

Rattus norvegicus [19] = experiment: Tested for mGluR agonist activity by measuring the PCP induced hyperactivity in rats at 0.3 mg/kg; format: functional; summary of the method: as §7
Rattus norvegicus [20] = experiment: Tested for mGluR agonist activity by measuring the PCP induced head weaving behavior in rats at 0.3 ug/kg; format: functional
Summary of the method: (§8)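 Rats acclimatized individually at least 60 min. Compound given orally 60 min before PCP 7.5 mg/kg i.p. Head-weavings (slow side-to-side head movements) counted every 10 min for 30 min after PCP, n=6 per group. Percent inhibition versus vehicle total (100%); ED50 derived; ANOVA with Dunnett's test.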

Rattus norvegicus [21] = experiment: Tested for % inhibition of PCP induced hyperactivity in rats at 1 mg/kg; format: functional; summary of the method: as §7
Rattus norvegicus [22] = experiment: Tested for % inhibition of PCP induced hyperactivity in rats at 0.1 mg/kg; format: functional; summary of the method: as §7
Rattus norvegicus [23] = experiment: Tested for mGluR agonist activity by measuring the PCP induced hyperactivity in rats at 3 mg/kg; format: functional; summary of the method: as §7
Rattus norvegicus [24] = experiment: Tested for % inhibition of PCP induced head-weavings in rats at 0.1 ug/kg; format: functional; summary of the method: as §8
Rattus norvegicus [25] = experiment: Tested for mGluR agonist activity by measuring the PCP induced hyperactivity in rats at 1 mg/kg; format: functional; summary of the method: as §7
Rattus norvegicus [26] = experiment: Tested for % inhibition of PCP induced head-weavings in rats at 0.03 ug/kg; format: functional; summary of the method: as §8
Rattus norvegicus [27] = experiment: Tested for % inhibition of PCP induced head-weavings in rats at 0.3 ug/kg; format: functional; summary of the method: as §8
Rattus norvegicus [28] = experiment: Tested for % inhibition of PCP induced hyperactivity in rats at 3 mg/kg; format: functional; summary of the method: as §7
Rattus norvegicus [29] = experiment: Tested for % inhibition of PCP induced hyperactivity in rats at 0.3 mg/kg; format: functional; summary of the method: as §7
Rattus norvegicus [30] = experiment: Tested for mGluR agonist activity by measuring the PCP induced head weaving behavior in rats at 0.1 ug/kg; format: functional; summary of the method: as §8
Rattus norvegicus [31] = experiment: as §6; format: functional; summary of the method: as §7; remark: listed apart in the source
Rattus norvegicus [32] = experiment: Tested for mGluR agonist activity by measuring the PCP induced head weaving behavior in rats at 0.03 ug/kg; format: functional; summary of the method: as §8
Rattus norvegicus [33] = experiment: Tested for % inhibition of PCP induced head-weavings in rats at 100 ug/kg; format: functional; summary of the method: as §8
Rattus norvegicus [34] = experiment: as §2; format: functional; summary of the method: as §7; remark: listed apart in the source
Rattus norvegicus [35] = experiment: as §4; format: functional; summary of the method: as §7; remark: listed apart in the source
Rattus norvegicus [36] = experiment: Tested for mGluR agonist activity by measuring the PCP induced head-weavings in rats at 1000 ug/kg; format: functional; summary of the method: as §8
Rattus norvegicus [37] = experiment: Tested for mGluR agonist activity by measuring the PCP induced head-weavings in rats at 100 ug/kg; format: functional; summary of the method: as §8
Rattus norvegicus [38] = experiment: Tested for mGluR agonist activity by measuring the PCP induced head-weavings in rats at 300 ug/kg; format: functional; summary of the method: as §8
Rattus norvegicus [39] = experiment: as §5; format: functional; summary of the method: as §7; remark: listed apart in the source
Rattus norvegicus [40] = experiment: Tested for % inhibition of PCP induced head-weavings in rats at 1000 ug/kg; format: functional; summary of the method: as §8
Rattus norvegicus [41] = experiment: as §3; format: functional; summary of the method: as §7; remark: listed apart in the source
Rattus norvegicus [42] = experiment: Tested for % inhibition of PCP induced head-weavings in rats at 300 ug/kg; format: functional; summary of the method: as §8
[43] = target: T1, Metabotropic glutamate receptor 2; experiment: Antagonist activity against Metabotropic glutamate receptor 2 expressed in CHO cells was evaluated by measuring forskolin-induced cyclic AMP formation; format: functional, cell-based; summary of the method: as §1

T1 sequence (P31421 whole entry): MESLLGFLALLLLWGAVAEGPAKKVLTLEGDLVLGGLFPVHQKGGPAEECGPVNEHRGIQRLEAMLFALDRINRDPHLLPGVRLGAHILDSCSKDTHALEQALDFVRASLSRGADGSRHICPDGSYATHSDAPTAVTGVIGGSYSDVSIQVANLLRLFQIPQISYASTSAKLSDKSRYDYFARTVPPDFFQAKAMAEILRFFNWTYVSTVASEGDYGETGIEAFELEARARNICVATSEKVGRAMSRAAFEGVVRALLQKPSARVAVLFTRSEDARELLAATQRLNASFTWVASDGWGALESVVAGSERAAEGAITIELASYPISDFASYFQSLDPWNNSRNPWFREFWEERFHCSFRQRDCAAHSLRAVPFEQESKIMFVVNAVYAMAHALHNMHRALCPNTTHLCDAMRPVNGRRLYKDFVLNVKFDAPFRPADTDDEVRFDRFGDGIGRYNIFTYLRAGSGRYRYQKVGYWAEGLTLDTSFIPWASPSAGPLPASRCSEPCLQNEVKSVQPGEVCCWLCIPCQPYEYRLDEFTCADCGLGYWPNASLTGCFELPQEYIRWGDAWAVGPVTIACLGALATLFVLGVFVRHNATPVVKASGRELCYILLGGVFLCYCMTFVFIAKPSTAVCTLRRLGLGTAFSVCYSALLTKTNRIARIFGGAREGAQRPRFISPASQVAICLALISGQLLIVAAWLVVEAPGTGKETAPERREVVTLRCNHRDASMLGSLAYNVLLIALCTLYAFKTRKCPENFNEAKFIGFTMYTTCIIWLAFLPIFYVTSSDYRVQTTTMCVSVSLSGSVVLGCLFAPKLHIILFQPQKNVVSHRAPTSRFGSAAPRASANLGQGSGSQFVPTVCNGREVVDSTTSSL
T2 sequence (P31422 whole entry): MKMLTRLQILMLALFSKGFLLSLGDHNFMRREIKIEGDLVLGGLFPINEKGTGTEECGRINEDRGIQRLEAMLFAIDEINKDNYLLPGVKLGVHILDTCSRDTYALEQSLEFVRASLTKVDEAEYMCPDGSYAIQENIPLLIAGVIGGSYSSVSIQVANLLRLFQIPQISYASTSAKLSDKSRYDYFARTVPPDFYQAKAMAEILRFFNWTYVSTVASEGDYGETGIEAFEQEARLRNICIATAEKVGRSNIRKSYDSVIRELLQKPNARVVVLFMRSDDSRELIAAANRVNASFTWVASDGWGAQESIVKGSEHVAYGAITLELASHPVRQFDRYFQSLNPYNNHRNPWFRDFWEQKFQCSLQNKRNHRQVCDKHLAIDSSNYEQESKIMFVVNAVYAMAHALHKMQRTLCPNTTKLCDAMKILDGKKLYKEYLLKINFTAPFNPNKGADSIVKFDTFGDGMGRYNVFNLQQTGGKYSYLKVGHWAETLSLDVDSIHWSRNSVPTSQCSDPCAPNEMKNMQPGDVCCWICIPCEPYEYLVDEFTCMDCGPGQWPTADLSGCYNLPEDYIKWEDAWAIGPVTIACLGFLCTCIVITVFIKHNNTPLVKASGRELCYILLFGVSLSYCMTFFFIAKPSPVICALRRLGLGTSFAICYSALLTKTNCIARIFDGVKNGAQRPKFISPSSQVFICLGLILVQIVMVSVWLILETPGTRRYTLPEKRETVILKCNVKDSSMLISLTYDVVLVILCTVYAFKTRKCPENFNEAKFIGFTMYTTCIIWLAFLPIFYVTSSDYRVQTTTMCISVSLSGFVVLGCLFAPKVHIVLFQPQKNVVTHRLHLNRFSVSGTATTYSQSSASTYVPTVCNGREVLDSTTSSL

N[C@@]1(C(=O)O)CC(=O)[C@@H]2[C@H]1[C@@]2(F)C(=O)O (stereo in doubt; (-)-14)
pEC50 [1]: 7.02

N[C@@]1(C(=O)O)CC[C@@H]2[C@H]1[C@@]2(F)C(=O)O (stereo in doubt; (+)11)
pEC50 [1]: 5.95

N[C@@]1(C(=O)O)CC[C@@H]2[C@H]1[C@@]2(F)C(=O)O (stereo in doubt; (-)-11)
pKi [2]: 7.38 | pEC50 [3]: < 4.00 | pEC50 [1]: 7.78 | pKi [4]: 7.65 | pIC50 [5]: < 4.00 | pEC50 [6]: 7.09

N[C@]1(C(=O)O)[C@H]2[C@@H](CC1(F)F)[C@@H]2C(=O)O (racemic)
pEC50 [1]: < 4.00 | pIC50 [5]: 4.44

N[C@@]1(C(=O)O)CC[C@H]2[C@H](C(=O)O)[C@H]21
inhibition in vivo at 100 mg/kg (Rattus norvegicus [7]): 44% | pKi [2]: 7.27 | Total counts (Rattus norvegicus [8]): 40600 | Total counts (Rattus norvegicus [9]): 36000 | Total counts (Rattus norvegicus [10]): 6.5 | Inhibition % (Rattus norvegicus [11]): 83% | inhibition in vivo at 10 mg/kg (Rattus norvegicus [12]): 37% | Total counts (Rattus norvegicus [13]): 43800 | Number of head-weavings (Rattus norvegicus [14]): 33 | inhibition in vivo at 30 mg/kg (Rattus norvegicus [15]): 32% | pEC50 [6]: 7.20 | ED50 (Rattus norvegicus [16]): 3 mg/kg | ED50 (Rattus norvegicus [17]): > 100 mg/kg

N[C@@]1(C(=O)O)CC[C@@H]2[C@H]1[C@@]2(F)C(=O)O (racemic)
pEC50 [1]: 7.47

N[C@@]1(C(=O)O)CC(=O)[C@@H]2[C@H]1[C@@]2(F)C(=O)O (racemic)
pEC50 [1]: 8.90

N[C@@]1(C(=O)O)CC(O)[C@@H]2[C@H]1[C@@]2(F)C(=O)O (mixture of isomers)
pEC50 [1]: 7.68 | pIC50 [5]: < 4.00

N[C@@]1(C(=O)O)CC(=O)[C@@H]2[C@H]1[C@@]2(F)C(=O)O (stereo in doubt; (+)-14)
Total counts (Rattus norvegicus [18]): 38500 | pKi [2]: 8.44 | Total counts (Rattus norvegicus [19]): 27700 | Total counts (Rattus norvegicus [20]): 4.88 | inhibition in vivo at 1 mg/kg (Rattus norvegicus [21]): 56% | inhibition in vivo at 0.1 mg/kg (Rattus norvegicus [22]): 36% | Total counts (Rattus norvegicus [23]): 7760 | inhibition in vivo at 0.0001 mg/kg (Rattus norvegicus [24]): 52% | Total counts (Rattus norvegicus [25]): 26100 | inhibition in vivo at 3e-05 mg/kg (Rattus norvegicus [26]): 21% | inhibition in vivo at 0.0003 mg/kg (Rattus norvegicus [27]): 86% | inhibition in vivo at 3 mg/kg (Rattus norvegicus [28]): 87% | pEC50 [3]: < 4.00 | inhibition in vivo at 0.3 mg/kg (Rattus norvegicus [29]): 54% | pEC50 [1]: 9.24 | pKi [4]: 8.48 | pIC50 [5]: < 4.00 | Total counts (Rattus norvegicus [30]): 16.2 | ED50 (Rattus norvegicus [31]): 0.3 mg/kg | pEC50 [6]: 8.68 | Total counts (Rattus norvegicus [32]): 27.1

N[C@]1(C(=O)O)[C@H]2[C@@H](C[C@@H]1F)[C@@H]2C(=O)O
inhibition in vivo at 0.1 mg/kg (Rattus norvegicus [33]): 35% | pKi [2]: 7.18 | Total counts (Rattus norvegicus [34]): 11300 | Total counts (Rattus norvegicus [35]): 1850 | Total counts (Rattus norvegicus [36]): 7.5 | Total counts (Rattus norvegicus [37]): 25.5 | Total counts (Rattus norvegicus [23]): 40600 | Total counts (Rattus norvegicus [38]): 21 | inhibition in vivo at 3 mg/kg (Rattus norvegicus [28]): 26% | pEC50 [3]: < 4.00 | inhibition in vivo at 30 mg/kg (Rattus norvegicus [39]): 97% | inhibition in vivo at 1 mg/kg (Rattus norvegicus [40]): 81% | inhibition in vivo at 10 mg/kg (Rattus norvegicus [41]): 79% | ED50 (Rattus norvegicus [31]): 5.1 mg/kg | pEC50 [6]: 7.34 | inhibition in vivo at 0.3 mg/kg (Rattus norvegicus [42]): 47%

C[C@]1(C(=O)O)[C@@H]2CC[C@@](N)(C(=O)O)[C@@H]21 (racemic)
pEC50 [43]: < 4.00 | pEC50 [1]: < 4.00
